MIC, Ratio and ED50 data for five compounds are collected here from ChEMBL document CHEMBL1123986, “Oral absorption of cephalosporin antibiotics. 2. Expanded structure-activity relationships of 7-(arylacetamido)-3-substituted cephalosporins” (1988).

In brackets after ≈: the same amount, converted by molar mass.

The subject of test [1] is Streptococcus pneumoniae. Put plainly: Minimum inhibitory concentration against Streptococcus pneumoniae. Format: functional. Summed up:
(§1)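 Agar dilution MIC in μg/mL. […] Organisms not run are marked not tested.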

The test system of test [2] is Salmonella typhi. Put plainly: Minimum inhibitory concentration against Salmonella typhi. Format: functional, Salmonella enterica subsp. enterica serovar Typhi. The following applies: Salmonella enterica.
A short description of test [3]: Ratio of ED50 value evaluated in Staphylococcus aureus by po to sc administration. Format: functional. In short, it runs like this:
(§2)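 Oral/subcutaneous effective-dose ratio. Both routes were dosed in random-sex ICR mice of 19–21 g at 1 and 5 h after an intraperitoneal challenge of 50–500 LD50 from a frozen organism pool. Each route used five 2-fold dilution levels with eight mice per level, and the po value was divided by the sc value.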

Test [4] in a line: Ratio of ED50 value evaluated in Streptococcus pneumoniae by po to sc administration. The test is classed as functional. Summed up:
as §2

A short description of test [5]: Ratio of ED50 value evaluated in Streptococcus pyogenes by po to sc administration. Format: functional. In short, it runs like this:
as §2

Test [6] relates to Streptococcus pneumoniae. The test can be described thus: Efficacy against mouse infections caused by S. Pneumoniae measured as Minimum inhibitory concentration.
The subject of the next test is Klebsiella aerogenes. Put plainly: Minimum inhibitory concentration against Enterobacter aerogenes. Format: functional. Summed up: as §1
For a further test, the system named is Escherichia coli. The test can be described thus: Minimum inhibitory concentration against Escherichia coli. Format: functional. Summed up:
as §1

For test [7], the system named is Haemophilus influenzae. Put plainly: (§3) Minimum inhibitory concentration against Haemophilus influenzae. The test is classed as functional. Summed up: as §1
Test [8] deals with Haemophilus influenzae. The description is as §3. The test is classed as functional. In short, it runs like this:
as §1
This is another data set of the same source.

Test [9] has as its system Klebsiella pneumoniae. The test can be described thus: Minimum inhibitory concentration against Klebsiella pneumoniae. The test is classed as functional. In short, it runs like this:
as §1

Test [10] concerns Mus musculus. The test can be described thus: (§4) Effective dose administered orally (po) to 19-21-g random sex ICR mice at 1 hr and 5 hr intervals after intraperitoneal Staphylococcus aureus. The test is classed as functional. In short, it runs like this: (§5)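 Mouse protection: random-sex ICR mice, 19–21 g, challenged intraperitoneally from a frozen organism pool giving 50–500 LD50 per challenge dose. Drug given sc or po at 1 and 5 h post-infection. Five 2-fold dilution levels per compound, eight mice per dilution.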

For test [11], the system named is Mus musculus. The test can be described thus: (§6) Effective dose administered subcutaneously (sc) to 19-21-g random sex ICR mice at 1 hr and 5 hr intervals after intraperitoneal administration of Streptococcus pneumoniae. Format: functional. Summed up:
as §5

Test [12] has as its system Staphylococcus aureus. The test can be described thus: Minimum inhibitory concentration against Staphylococcus aureus. Format: functional. Summed up:
as §1

In test [13] the test system is Salmonella typhi. Put plainly: Minimum inhibitory concentration by agar dilution method against Salmonella typhi. Format: functional, Salmonella enterica subsp. enterica serovar Typhi. The following applies: Salmonella enterica. On the technique in general: In agar dilution, organisms are placed on agar that contains the substance at set levels.
In test [14] the test system is Mus musculus. Put plainly: (§7) Effective dose administered orally (po) to 19-21-g random sex ICR mice at 1 hr and 5 hr intervals after intraperitoneal administration of Streptococcus pneumoniae. The test is classed as functional. Summed up: as §5
The subject of test [15] is Mus musculus. The test can be described thus: (§8) Effective dose administered subcutaneously (sc) to 19-21-g random sex ICR mice at 1 hr and 5 hr intervals after intraperitoneal administration of Staphylococcus aureus. The test is classed as functional. In short, it runs like this: as §5
Test [16] relates to Mus musculus. The test can be described thus: (§9) Effective dose administered orally (po) to 19-21-g random sex ICR mice at 1 hr and 5 hr intervals after intraperitoneal Streptococcus pyogenes. Format: functional. Summed up: as §5
In test [17] the test system is Streptococcus pyogenes. The test can be described thus: Minimum inhibitory concentration against Streptococcus pyogenes. The test is classed as functional. In short, it runs like this: as §1
The test system of test [18] is Mus musculus. Put plainly: (§10) Effective dose administered subcutaneously (sc) to 19-21-g random sex ICR mice at 1 hr and 5 hr intervals after intraperitoneal administration of Streptococcus pyogenes. Format: functional. In short, it runs like this: as §5
Test [19] deals with Staphylococcus aureus. The test can be described thus: Efficacy against mouse infections caused by Staphylococcus aureus measured as Minimum inhibitory concentration.
Test [20] concerns Streptococcus pyogenes. Put plainly: Efficacy against mouse infections caused by Streptococcus pyogenes measured as Minimum inhibitory concentration.
Test [21] deals with Haemophilus influenzae. Put plainly: Minimum inhibitory concentration by agar dilution method against Haemophilus influenzae (beta lactamase(-)). Format: functional. Summed up: as §1
The test system of test [22] is Klebsiella pneumoniae. The test can be described thus: Minimum inhibitory concentration by agar dilution method against Klebsiella pneumoniae. The test is classed as functional. In short, it runs like this: as §1
Test [23] relates to Staphylococcus aureus. Described as §4. The test is classed as functional. Summed up:
as §5

Test [24] deals with Streptococcus pneumoniae. The description is as §6. The test is classed as functional. Summed up:
as §5

In test [25] the test system is Streptococcus pneumoniae. The test can be described thus: Efficacy against mouse infections caused by S. Pneumoniae measured as Minimum inhibitory concentration. Format: functional.
Test [26] concerns Streptococcus pneumoniae. Described as §7. Format: functional. In short, it runs like this:
as §5

For test [27], the system named is Staphylococcus aureus. The description is as §8. Format: functional. In short, it runs like this: as §5
Test [28] relates to Staphylococcus aureus. The test can be described thus: Efficacy against mouse infections caused by Staphylococcus aureus measured as Minimum inhibitory concentration. Format: functional.
Test [29] relates to Streptococcus pyogenes. Described as §9. Format: functional. In short, it runs like this: as §5
For test [30], the system named is Streptococcus pyogenes. The test can be described thus: Efficacy against mouse infections caused by Streptococcus pyogenes measured as Minimum inhibitory concentration. The test is classed as functional.
Test [31] has as its system Streptococcus pyogenes. Described as §10. Format: functional. In short, it runs like this: as §5
Test [32] concerns Haemophilus influenzae. The test can be described thus: Minimum inhibitory concentration by agar dilution method against (beta lactamase(+). The test is classed as functional. Summed up: as §1
Test [33] has as its system Haemophilus influenzae. The test can be described thus: Minimum inhibitory concentration by agar dilution method against Haemophilus influenzae (beta lactamase(-). Format: functional. In short, it runs like this:
as §1

Test [34] has as its system Mus musculus. The test can be described thus: Effective dose administered orally (po) to 19-21-g random sex ICR mice at 1 hr and 5 hr intervals after intraperitoneal Streptococcus pneumoniae. Format: functional. In short, it runs like this:
as §5

In the case of `Nc1nc(CC(=O)N[C@@H]2C(=O)N3C(C(=O)O)=C(Cl)CS[C@H]23)cs1`, the MIC was 0.25 µg/mL (≈ 0.667 µM) in the test on Streptococcus pneumoniae [1], 0.25 µg/mL (≈ 0.667 µM) against Salmonella typhi [2] and 0.5 µg/mL (≈ 1.33 µM) in the test on Streptococcus pneumoniae [6]. For the same compound, the Ratio amounted to 4.5 in [3], 1.4 in test [4] and 0.7 in test [5].

Usually ED50 stands for the dose at which the effect has come halfway, by size or by number of responders. Turning to `O=C(CSc1cc(Cl)ccc1Cl)N[C@@H]1C(=O)N2C(C(=O)O)=C(Cl)CS[C@H]12`, the MIC in the test on Klebsiella aerogenes is greater than 128 µg/mL; with Escherichia coli, 32 µg/mL (≈ 70.5 µM); against Haemophilus influenzae [7], 1 µg/mL (≈ 2.2 µM); in the test on Haemophilus influenzae [8] it was 1 µg/mL (≈ 2.2 µM); against Klebsiella pneumoniae [9], 32 µg/mL (≈ 70.5 µM); against Streptococcus pneumoniae [1] it was less than 0.008 µg/mL. For the same compound, the MIC is 0.03 µg/mL (≈ 0.0661 µM) against Staphylococcus aureus [12]; 64 µg/mL (≈ 141 µM) with Salmonella typhi [13]; less than 0.008 µg/mL against Streptococcus pyogenes [17]; 0.015 µg/mL (≈ 0.0331 µM) in the test with Streptococcus pneumoniae [6]; 0.03 µg/mL (≈ 0.0661 µM) against Staphylococcus aureus [19]; 0.125 µg/mL (≈ 0.275 µM) in the test on Streptococcus pyogenes [20]. Moreover, the ED50 in the test with Mus musculus [10] was 7.7 mg/kg; in the test with Mus musculus [11], 6.3 mg/kg; with Mus musculus [14] it was greater than 25 mg/kg; with Mus musculus [15], 1.3 mg/kg; in the test with Mus musculus [16], 7.2 mg/kg; in the test on Mus musculus [18] it was 2.8 mg/kg. Further, the figures for the Ratio in [3] and in test [5] were 5.9 and 2.6, respectively.

Regarding `COC1=C(C(=O)O)N2C(=O)[C@@H](NC(=O)Cc3csc4ccccc34)[C@H]2SC1`, the MIC against Klebsiella aerogenes is greater than 128 µg/mL; in the test on Escherichia coli, greater than 128 µg/mL; with Haemophilus influenzae [8], 0.5 µg/mL (≈ 1.24 µM); in the test on Haemophilus influenzae [21] it was 8 µg/mL (≈ 19.8 µM); against Klebsiella pneumoniae [22], greater than 128 µg/mL; in the test with Streptococcus pneumoniae [25], 0.5 µg/mL (≈ 1.24 µM). In addition, the MIC against Streptococcus pneumoniae [1] was 0.5 µg/mL (≈ 1.24 µM); against Staphylococcus aureus [12], 0.25 µg/mL (≈ 0.618 µM); against Salmonella typhi [2] it was greater than 128 µg/mL; against Staphylococcus aureus [28], 0.5 µg/mL (≈ 1.24 µM); with Streptococcus pyogenes [30], 0.25 µg/mL (≈ 0.618 µM); against Streptococcus pyogenes [17], 0.25 µg/mL (≈ 0.618 µM). Moreover, the ED50 with Staphylococcus aureus [23] is 2.8 mg/kg; in the test on Streptococcus pneumoniae [24], greater than 10 mg/kg; in the test on Streptococcus pneumoniae [26], greater than 10 mg/kg; in the test on Staphylococcus aureus [27], 1.4 mg/kg; with Streptococcus pyogenes [29], greater than 10 mg/kg; in the test with Streptococcus pyogenes [31], greater than 10 mg/kg. In addition, the Ratio in test [3] came out at 2.

With `Nc1nc(CC(=O)N[C@@H]2C(=O)N3C(C(=O)O)=C(Cl)CS[C@H]23)c(-c2ccccc2)s1`, the MIC against Klebsiella aerogenes is greater than 128 µg/mL; with Escherichia coli, greater than 128 µg/mL; against Haemophilus influenzae [32], 16 µg/mL (≈ 35.5 µM); in the test on Haemophilus influenzae [33], 16 µg/mL (≈ 35.5 µM); with Klebsiella pneumoniae [9], greater than 128 µg/mL; in the test with Streptococcus pneumoniae [1], 0.03 µg/mL (≈ 0.0665 µM). Moreover, the MIC against Staphylococcus aureus [12] was 0.03 µg/mL (≈ 0.0665 µM); in the test on Salmonella typhi [2], greater than 128 µg/mL; against Streptococcus pyogenes [17], 0.03 µg/mL (≈ 0.0665 µM).

`CC1(C)S[C@@H]2[C@H](NC(=O)COc3ccccc3)C(=O)N2[C@H]1C(=O)O` [PENICILLIN V]: the ED50 with Mus musculus [34] turned out to be 2.3 mg/kg; with Mus musculus [10], 0.46 mg/kg. The Ratio is recorded as 11 in test [3], 1.1 in test [4] and 3.9 in test [5].
